Usually pIC50 stands for the IC50 on a negative log10 scale, so that one unit is a factor of ten.

The results in this text go back to ChEMBL document CHEMBL1136151, “Suzuki cross-coupling approaches to the synthesis of bioactive 3-substituted and 5-substituted-4-methoxy-6-methyl-2-pyrones” (Bioorg Med Chem Lett, 2003).

pIC50: −log10 of the molar value.

Test [1] has as its system Botrytis cinerea. Description: Percent growth of Botrytis cinerea after 7 days of incubation. The format is functional. More on the design: concentration or dose not given beside the values. The essentials:
(§1)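 Fungal plate assay: pyrone dissolved in absolute EtOH at 10mg/mL and pipetted 2 cm offset from the centre of the plate containing the organism. EtOH alone served as control. Growth is recorded as percentage of the organism after 72 h and after 7 days of incubation.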

The subject of the next test is A2780. Put plainly: In vitro growth inhibitory activity against A2780 human ovarium carcinoma cell line was determined. The test is classed as functional, cell-based. The gist of the method: (§2)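 Cell growth inhibition measured in cultured tumour cells by MTT assay. IC50 derived from the growth inhibition.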
A further test relates to Escherichia coli. Put plainly: Antimicrobial activity against Escherichia coli was determined after 96 hours of incubation. The test is classed as functional. The essentials:
(§3)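 Disk diffusion: cellulose disks loaded with test compound and placed on bacterial plates, with an EtOH control disk. Incubation 96 h. Read-out is the radius (mm) of the inhibition zone.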

Test [2] deals with Fusarium oxysporum. Put plainly: Percent growth of Fusarium oxysporum after 72 hours of incubation. The format is functional. The arrangement: concentration or dose not given beside the values. The gist of the method:
as §1

The test system of test [3] is Fusarium oxysporum. Put plainly: Percent growth of Fusarium oxysporum after 7 days of incubation. The format is functional. The arrangement: concentration or dose not given beside the values. The gist of the method: as §1
Another test deals with Staphylococcus aureus. Description: Antimicrobial activity against Staphylococcus aureus was determined after 96 hours of incubation. The format is functional. The gist of the method: as §3
The next test has as its system Saccharomyces cerevisiae. Description: Antimicrobial activity against Saccharomyces cerevisiae was determined after 48 hours of incubation. The test is classed as functional. The essentials:
(§4)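 Disk diffusion on yeast plates: cellulose disks carrying test compound, with an EtOH control. Incubation 48 h. The inhibition zone radius is recorded in mm.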

Test [4] concerns Globisporangium mamillatum. Description: Percent growth of Pythium mammillatum after 7 days of incubation. The test is classed as functional. The arrangement: concentration or dose not given beside the values. The gist of the method: as §1
For test [5], the system named is Globisporangium ultimum. Put plainly: Percent growth of Pythium ultimum after 72 hours of incubation. The test is classed as functional. The arrangement: concentration or dose not given beside the values. The essentials:
as §1

Test [6] concerns Globisporangium mamillatum. Put plainly: Percent growth of Pythium mammillatum after 72 hours of incubation. The test is classed as functional. The arrangement: concentration or dose not given beside the values. The gist of the method:
as §1

Test [7] deals with Botrytis cinerea. Description: Percent growth of Botrytis cinerea after 72 hours of incubation. The test is classed as functional. More on the design: concentration or dose not given beside the values. The essentials:
as §1

Test [8] deals with Aspergillus niger. Description: Percent growth of Aspergillus niger after 72 hours of incubation. The arrangement: concentration or dose not given beside the values. The format is functional. The gist of the method:
as §1

For another test, the system named is Bacillus subtilis. Put plainly: Antimicrobial activity against Bacillus subtilis was determined after 96 hours of incubation. The test is classed as functional. The gist of the method:
as §3

The test system of test [9] is Thanatephorus cucumeris. Put plainly: Percent growth of Rhizoctonia solani after 72 hours of incubation. The test is classed as functional. More on the design: concentration or dose not given beside the values. The essentials: as §1
Test [10] has as its system Schizosaccharomyces pombe. Description: Antimicrobial activity against Schizosaccharomyces pombe was determined after 48 hours of incubation. The test is classed as functional. The gist of the method:
as §4

For a further test, the system named is K562. Put plainly: In vitro growth inhibitory activity against K562 human chronic myelogenous leukemia cell line was determined. The test is classed as functional, cell-based. The essentials:
as §2

In test [11] the test system is Aspergillus niger. Put plainly: Percent growth of Aspergillus niger after 7 days of incubation. The format is functional. The arrangement: concentration or dose not given beside the values. The gist of the method: as §1
Test [12] concerns Globisporangium ultimum. Description: Percent growth of Pythium ultimum after 7 days of incubation. The arrangement: concentration or dose not given beside the values. The test is classed as functional. The gist of the method:
as §1

For a further test, the system named is Candida albicans. Description: Antimicrobial activity against Candida albicans was determined after 48 hours of incubation. The format is functional. The essentials:
as §4

Test [13] deals with Thanatephorus cucumeris. Put plainly: Percent growth of Rhizoctonia solani after 7 days of incubation. More on the design: concentration or dose not given beside the values. The test is classed as functional. The gist of the method:
as §1

Test [14] relates to Globisporangium mamillatum. Put plainly: Percent growth of Pythium mammillatum after 7 days of incubation; NT=Not tested. The format is functional. The gist of the method:
as §1

For the compound `CCCCCC/C=C/c1c(OC)cc(C)oc1=O`, the Growth came out at 100% in the test on Botrytis cinerea [1]; 11% in the test on Fusarium oxysporum [2]; 60% in the test on Fusarium oxysporum [3]; 100% in test [4]; 100% in the test with Globisporangium ultimum [5]; 25% in test [6]. For the same compound, the Growth with Botrytis cinerea [7] came to 60%; in the test on Aspergillus niger [8], 89%; in the test on Thanatephorus cucumeris [9] it was 53%; with Aspergillus niger [11], 95%; in the test on Globisporangium ultimum [12], 100%; with Thanatephorus cucumeris [13], 100%. The pIC50 in the test on A2780 and in the test with K562 was 4.52 each time. In addition, the Activity with Escherichia coli worked out at 0 mm; with Staphylococcus aureus, 0 mm; in the test on Saccharomyces cerevisiae, 0 mm; in the test with Bacillus subtilis, 18 mm; in [10], 0 mm; in the test with Candida albicans it was 0 mm.
As for `CCCCCC/C=C/c1c(OC)cc(=O)oc1C`, the Growth with Botrytis cinerea [1] stood at 94%; in the test with Fusarium oxysporum [2] it was 10%; in the test with Fusarium oxysporum [3] it was 46%; in [14], 90%; in the test on Globisporangium ultimum [5] it was 100%; in test [6], 22%. For the same compound, the Growth with Botrytis cinerea [7] is listed as 29%; with Aspergillus niger [8], 90%; in the test with Thanatephorus cucumeris [9], 40%; in the test with Aspergillus niger [11], 93%; with Globisporangium ultimum [12], 100%; in the test on Thanatephorus cucumeris [13], 100%. The pIC50 with A2780 is 4.57; in the test on K562, 4.48. The Activity in the test on Escherichia coli is 14 mm; in the test with Staphylococcus aureus, 16 mm; in the test on Saccharomyces cerevisiae, 0 mm; in the test with Bacillus subtilis, 16 mm; in test [10], 22 mm; with Candida albicans, 18 mm.
